Measurements from different studies.
Each line is one published result; the experiments were not run side by side.
Cell line: A549
Observed: cell growth or viability

Compound | test | conditions | IC50 [µM]
Cc1nc(Nc2ccc3c(c2)C(C)(C)C(=O)N3)c2ccccc2n1 | MTT |  | 3.21
O=C(O)c1ccc2c(c1)nc(Nc1cccc(Cl)c1)c1ccncc12 | resazurin | 48 h | 11.5
Cc1ccc2c(-c3cc4c(CNCc5cccnc5)cnc(C)c4o3)cc(=O)oc2c1C | MTT | 72 h | 36.4
Cc1nc(Nc2ccc3c(c2)/C(=C/c2ccccc2C)C(=O)N3)c2ccccc2n1 | MTT |  | 18.2
O=C(C=Cc1ccccc1)Nc1cc(-c2ccnc(N3CCOCC3)c2)ccn1 | MTT | 72 h | 0.444
C[C@H]1Oc2cc(cnc2N)-c2c(nn(C)c2C#N)CN(C)C(=O)c2ccc(F)cc21 |  |  | > 8.41
C[C@H](CCC(=O)O)[C@H]1CC[C@H]2[C@@H]3CC[C@@H]4C[C@H](O)CC[C@]4(C)[C@H]3CC[C@]12C | MTT | 72 h | 70
C=CC(=O)N1CCN(c2nc(=O)n(-c3c(C)ccnc3C(C)C)c3nc(-c4c(O)cccc4F)c(F)cc23)[C@@H](C)C1 | ATP luminescence |  | > 10
Cc1ccc2c(-c3cc4c(CN5CCN(Cc6ccccn6)CC5)cnc(C)c4o3)cc(=O)oc2c1 | MTT | 72 h | 43.1
Cc1nc(Nc2ccc3c(c2)/C(=C/c2ccccc2Cl)C(=O)N3)c2ccccc2n1 | MTT |  | 5.67
CN(C)C/C=C/C(=O)Nc1cc2c(Nc3ccc(F)c(Cl)c3)ncnc2cc1O[C@H]1CCOC1 | MTT | 72 h | 48.5
COc1cc2ncnc(N(C)c3ccc4c(c3)/C(=C/c3cccc(Cl)c3)C(=O)N4C)c2cc1OC | MTT |  | 5.83
Cc1ncc(CN2CCc3ccccc3C2)c2cc(C(=O)c3ccc4c(c3)OCCO4)oc12 | MTT | 72 h | 28.2
C=C(F)C(=O)N1CCN(c2nc(OC[C@@H]3CCCN3C)nc3c2CCN(c2cccc4cccc(Cl)c24)C3)C[C@@H]1CC#N | ATP luminescence | 3D culture | > 1
